Measurements published in ChEMBL document CHEMBL4422629, “Discovery of an Orally Bioavailable and Central Nervous System (CNS) Penetrant mGlu7 Negative Allosteric Modulator (NAM) in Vivo Tool Compound: N-(2-(1 H-1,2,4-triazol-1-yl)-5-(trifluoromethoxy)phenyl)-4-(cyclopropylmethoxy)-3-methoxybenzamide (VU6012962)” (J Med Chem, 2019).
The source made the active and inactive calls. The rule behind the calls is not given here.

Legend:
[1] = biological target: Metabotropic glutamate receptor 7 (Rattus norvegicus, UniProt P35400); test: Negative allosteric modulation of rat mGlu7 receptor expressed in HEK cells harboring Ga15 assessed as reduction in L-AP4-induced calcium flux preincubated for 142 secs followed by agonist addition and measured after 120 secs by Fluo-4-AM-dye based fluorescence assay; assay type: functional, cell-based
Sequence of Metabotropic glutamate receptor 7 (P35400 whole entry): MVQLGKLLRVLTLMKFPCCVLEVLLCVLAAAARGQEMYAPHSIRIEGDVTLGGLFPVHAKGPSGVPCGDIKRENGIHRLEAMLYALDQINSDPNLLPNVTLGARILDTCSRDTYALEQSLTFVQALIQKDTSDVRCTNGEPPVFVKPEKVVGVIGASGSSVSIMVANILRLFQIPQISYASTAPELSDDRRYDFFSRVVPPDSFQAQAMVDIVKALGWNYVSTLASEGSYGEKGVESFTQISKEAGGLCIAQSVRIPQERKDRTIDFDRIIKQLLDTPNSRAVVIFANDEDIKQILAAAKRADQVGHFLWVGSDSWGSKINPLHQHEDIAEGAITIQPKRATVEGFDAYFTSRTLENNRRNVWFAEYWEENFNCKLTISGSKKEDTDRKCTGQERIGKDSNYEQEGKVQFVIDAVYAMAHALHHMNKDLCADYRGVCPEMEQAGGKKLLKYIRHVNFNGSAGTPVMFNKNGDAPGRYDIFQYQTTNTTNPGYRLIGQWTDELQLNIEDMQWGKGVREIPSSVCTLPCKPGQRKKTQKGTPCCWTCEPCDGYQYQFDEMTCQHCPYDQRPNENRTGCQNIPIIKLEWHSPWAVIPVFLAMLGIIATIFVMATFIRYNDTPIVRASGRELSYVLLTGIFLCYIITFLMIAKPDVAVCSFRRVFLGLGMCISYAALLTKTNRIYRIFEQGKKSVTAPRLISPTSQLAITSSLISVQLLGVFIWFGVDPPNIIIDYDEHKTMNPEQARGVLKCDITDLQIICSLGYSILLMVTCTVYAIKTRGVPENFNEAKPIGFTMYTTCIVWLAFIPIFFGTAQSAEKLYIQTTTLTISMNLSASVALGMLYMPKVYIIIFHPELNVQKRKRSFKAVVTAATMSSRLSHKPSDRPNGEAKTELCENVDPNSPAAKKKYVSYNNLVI

[2] = Fraction unbound in Sprague-Dawley rat plasma at 0.2 to 0.25 mg/kg, iv via cassette dosing measured up to 24 hrs post dose by LC/MS/MS analysis; assay type: ADME, organism-based; details: for fraction unbound at 24 h: Sprague-Dawley, plasma
[3] = Unbound fraction in Sprague-Dawley rat brain at 0.2 to 0.25 mg/kg, iv via cassette dosing measured up to 24 hrs post dose by LC/MS/MS analysis; assay type: ADME, organism-based
Mus musculus [4] = test: Anxiolytic-like activity in C57Bl/6J mouse assessed as increase in total time spent in the light side of the chamber at 15 mg/kg, ip measured during 10-min testing period; assay type: functional, organism-based
Procedure, shortened: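 Mouse light/dark box anxiety model; single ip dose with a 1 h treatment time before testing. Read-out is total time spent in the light side of the chamber versus vehicle-treated controls. Groups compared by one-way ANOVA with Dunnett's post hoc test; all data points screened with Grubb's outlier test.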

[5] = CSF to plasma permeability coefficient, Kp of the compound in Sprague-Dawley rat at 30 mg/kg, ip measured at 1 hr post dose by LC/MS/MS analysis; assay type: ADME, organism-based
Procedure, shortened: (§1)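 Rat tissue distribution after a single 30 mg/kg ip dose, with compound measured in plasma, brain and CSF. Kp taken as tissue:plasma total ratio. Unbound levels used plasma protein binding and brain homogenate binding fractions.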

[6] = biological target: 5-hydroxytryptamine receptor 2B (Homo sapiens) (UniProt P41595); test: Binding affinity to cloned human 5-HT2B expressed in CHO-K1 cell membranes by radioligand displacement assay
Sequence of 5-hydroxytryptamine receptor 2B (Homo sapiens) (P41595 whole entry): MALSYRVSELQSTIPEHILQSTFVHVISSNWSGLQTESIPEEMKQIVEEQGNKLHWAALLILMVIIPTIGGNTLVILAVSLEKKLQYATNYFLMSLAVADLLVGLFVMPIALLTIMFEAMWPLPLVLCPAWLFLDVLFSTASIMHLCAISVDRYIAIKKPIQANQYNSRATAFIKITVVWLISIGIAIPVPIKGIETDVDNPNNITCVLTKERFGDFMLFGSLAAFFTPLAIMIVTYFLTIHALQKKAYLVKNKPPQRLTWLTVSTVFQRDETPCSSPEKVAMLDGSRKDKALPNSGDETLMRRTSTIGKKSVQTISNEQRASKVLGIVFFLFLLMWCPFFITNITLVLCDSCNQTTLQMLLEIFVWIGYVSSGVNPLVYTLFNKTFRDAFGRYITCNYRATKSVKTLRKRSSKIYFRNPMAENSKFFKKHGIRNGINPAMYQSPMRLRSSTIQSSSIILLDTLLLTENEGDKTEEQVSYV
Procedure, shortened: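 Eurofins lead profiling panel of 68 GPCRs, ion channels and transporters, tested at 10 μM and read as percent activity.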

[7] = biological target: Metabotropic glutamate receptor 5 (Homo sapiens, UniProt P41594); test: Negative allosteric modulation of mGlu5 receptor (unknown origin)
[8] = biological target: Metabotropic glutamate receptor 1 (Homo sapiens, UniProt Q13255); test: Negative allosteric modulation of mGlu1 receptor (unknown origin)
Sequence of Metabotropic glutamate receptor 1 (Q13255 whole entry): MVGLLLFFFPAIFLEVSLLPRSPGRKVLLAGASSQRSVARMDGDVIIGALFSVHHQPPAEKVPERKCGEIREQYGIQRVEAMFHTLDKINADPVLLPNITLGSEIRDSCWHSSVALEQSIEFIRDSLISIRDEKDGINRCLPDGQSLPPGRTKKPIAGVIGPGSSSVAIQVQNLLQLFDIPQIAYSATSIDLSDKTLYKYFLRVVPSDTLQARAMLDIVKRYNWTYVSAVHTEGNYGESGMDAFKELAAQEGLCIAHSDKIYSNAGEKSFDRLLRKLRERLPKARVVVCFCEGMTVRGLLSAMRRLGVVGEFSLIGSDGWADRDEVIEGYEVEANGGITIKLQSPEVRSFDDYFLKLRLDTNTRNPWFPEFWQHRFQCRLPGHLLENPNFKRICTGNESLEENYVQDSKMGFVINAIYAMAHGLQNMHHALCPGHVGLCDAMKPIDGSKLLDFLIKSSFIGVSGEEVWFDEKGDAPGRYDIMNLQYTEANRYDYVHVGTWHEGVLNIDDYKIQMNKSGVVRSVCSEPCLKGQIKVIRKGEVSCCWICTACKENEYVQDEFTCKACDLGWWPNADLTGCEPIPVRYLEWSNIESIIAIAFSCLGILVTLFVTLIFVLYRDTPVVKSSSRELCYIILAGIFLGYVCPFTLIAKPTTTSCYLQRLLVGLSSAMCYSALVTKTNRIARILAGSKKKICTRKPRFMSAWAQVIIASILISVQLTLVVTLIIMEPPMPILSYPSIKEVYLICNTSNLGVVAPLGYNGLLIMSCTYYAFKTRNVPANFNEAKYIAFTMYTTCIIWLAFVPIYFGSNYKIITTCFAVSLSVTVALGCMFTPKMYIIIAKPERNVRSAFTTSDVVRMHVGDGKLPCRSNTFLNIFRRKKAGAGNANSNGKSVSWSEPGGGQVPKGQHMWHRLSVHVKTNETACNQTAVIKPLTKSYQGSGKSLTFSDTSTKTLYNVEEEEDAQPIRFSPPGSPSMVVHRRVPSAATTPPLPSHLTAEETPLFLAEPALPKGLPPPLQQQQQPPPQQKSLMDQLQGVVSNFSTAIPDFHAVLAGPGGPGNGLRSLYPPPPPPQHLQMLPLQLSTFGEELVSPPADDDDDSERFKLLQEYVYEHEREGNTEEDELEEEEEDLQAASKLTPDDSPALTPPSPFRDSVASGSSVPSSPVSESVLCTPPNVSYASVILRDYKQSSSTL

[9] = Ratio of drug level in C57Bl/6J mouse cerebrospinal fluid at 3 mg/kg, ip measured at 1 hr post dose by LC/MS/MS analysis to negative allosteric modulation of rat mGlu7 receptor expressed in HEK cells harboring Ga15; assay type: ADME, organism-based; details: in vivo
[10] = Total brain concentration in Sprague-Dawley rat at 30 mg/kg, ip measured at 1 hr post dose by LC/MS/MS analysis; assay type: ADME, organism-based; details: read-out: Drug uptake; procedure, shortened: as §1
Mus musculus [11] = test: Anxiolytic-like activity in C57Bl/6J mouse assessed as increase in total time spent in the light side of the chamber at 3 mg/kg, ip measured during 10-min testing period; assay type: functional, organism-based
Procedure, shortened: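 Mouse light/dark box at 3 mg/kg ip, with fluoxetine 15 mg/kg ip as reference; read-out was total time in the light side. Analysis by one-way ANOVA with Dunnett's post hoc test against vehicle, plus Grubb's outlier test.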

[12] = Drug level in Sprague-Dawley rat cerebrospinal fluid at 30 mg/kg, ip measured at 1 hr post dose by LC/MS/MS analysis; assay type: ADME, organism-based; details: read-out: Drug uptake; procedure, shortened: as §1
[13] = Volume of distribution at steady state in Sprague-Dawley rat at 0.2 mg/kg, iv or 10 mg/kg, po measured up to 24 hrs by LC-MS/MS analysis; assay type: ADME, organism-based; details: in vivo
Procedure, shortened: (§2)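 Rat discrete pharmacokinetics after iv and po (10 mg/kg) dosing, giving plasma clearance, Vss, half-life and oral bioavailability.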

[14] = Unbound brain to plasma concentration ratio in Sprague-Dawley rat at 30 mg/kg, ip measured at 1 hr post dose by LC/MS/MS analysis; assay type: ADME, organism-based; procedure, shortened: as §1
[15] = biological target: Metabotropic glutamate receptor 4 (Homo sapiens, UniProt Q14833); test: Negative allosteric modulation of mGlu4 receptor (unknown origin)
[16] = Fraction unbound in Sprague-Dawley rat plasma at 30 mg/kg, ip measured at 1 hr post dose by LC/MS/MS analysis; assay type: ADME, organism-based; details: in vivo
[17] = biological target: Metabotropic glutamate receptor 6 (Homo sapiens, UniProt O15303); test: Negative allosteric modulation of mGlu6 receptor (unknown origin)
[18] = Total plasma concentration in Sprague-Dawley rat at 30 mg/kg, ip measured at 1 hr post dose by LC/MS/MS analysis; assay type: ADME, organism-based; procedure, shortened: as §1
Mus musculus [19] = test: Anxiolytic-like activity in C57Bl/6J mouse assessed as suppression of marble burying activity […], ip administered 45 mins before habituation for 15 mins and measured following 30 mins interval by marble burying assay; assay type: functional, organism-based; details: 3 mg/kg, in the assay text read “3 mg/kg” for “15 mg/kg”
Procedure, shortened: (§3)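 Mouse marble-burying assay, ip dosing of test agent or fluoxetine, counting marbles buried. Analysis by one-way ANOVA with Dunnett's post hoc test against vehicle, plus Grubb's outlier test.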

[20] = Fraction unbound in Sprague-Dawley rat brain at 30 mg/kg, ip measured at 1 hr post dose by LC/MS/MS analysis; assay type: ADME, organism-based; details: in vivo
Mus musculus [21] = test: Anxiolytic-like activity in C57Bl/6J mouse assessed as suppression of marble burying activity at 3 mg/kg, ip administered 45 mins before habituation for 15 mins and measured following 30 mins interval by marble burying assay; assay type: functional, organism-based; procedure, shortened: as §3
Mus musculus [22] = test: Reduction in locomotive activity in C57Bl/6J mouse assessed as reduction in total distance traveled in maze at 10 mg/kg, ip after 120 secs by elevated zero maze assay; assay type: ADME, organism-based; details: in vivo, 2 min
Procedure, shortened: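 Elevated zero maze in mice dosed intraperitoneally; locomotion read as total distance traveled. Analysis by one-way ANOVA with Bonferroni post hoc test between doses.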

[23] = Half life in Sprague-Dawley rat at 0.2 mg/kg, iv or 10 mg/kg, po measured up to 24 hrs by LC-MS/MS analysis; assay type: ADME, organism-based; details: in vivo; procedure, shortened: as §2
[24] = Oral bioavailability in Sprague-Dawley rat at 10 mg/kg measured up to 24 hrs by LC-MS/MS analysis; assay type: ADME, organism-based; details: in vivo; procedure, shortened: as §2
[25] = Plasma concentration in C57Bl/6J mouse at 3 mg/kg, ip measured at 1 hr post dose by LC/MS/MS analysis; assay type: ADME, organism-based
Procedure, shortened: (§4)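 Mouse pharmacokinetic assessment at 3 mg/kg ip, sampled at the 1 h time point used in the behavioural tests.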

[26] = Fraction unbound in Sprague-Dawley rat brain at 0.2 to 0.25 mg/kg, iv via cassette dosing measured up to 24 hrs post dose by LC/MS/MS analysis; assay type: ADME, organism-based
[27] = Fraction unbound in mouse plasma at 0.2 to 0.25 mg/kg, iv via cassette dosing measured up to 24 hrs post dose by LC/MS/MS analysis; assay type: ADME, organism-based
[28] = biological target: Metabotropic glutamate receptor 8 (Homo sapiens, UniProt O00222); test: Negative allosteric modulation of mGlu8 receptor (unknown origin)
Sequence of Metabotropic glutamate receptor 8 (O00222 whole entry): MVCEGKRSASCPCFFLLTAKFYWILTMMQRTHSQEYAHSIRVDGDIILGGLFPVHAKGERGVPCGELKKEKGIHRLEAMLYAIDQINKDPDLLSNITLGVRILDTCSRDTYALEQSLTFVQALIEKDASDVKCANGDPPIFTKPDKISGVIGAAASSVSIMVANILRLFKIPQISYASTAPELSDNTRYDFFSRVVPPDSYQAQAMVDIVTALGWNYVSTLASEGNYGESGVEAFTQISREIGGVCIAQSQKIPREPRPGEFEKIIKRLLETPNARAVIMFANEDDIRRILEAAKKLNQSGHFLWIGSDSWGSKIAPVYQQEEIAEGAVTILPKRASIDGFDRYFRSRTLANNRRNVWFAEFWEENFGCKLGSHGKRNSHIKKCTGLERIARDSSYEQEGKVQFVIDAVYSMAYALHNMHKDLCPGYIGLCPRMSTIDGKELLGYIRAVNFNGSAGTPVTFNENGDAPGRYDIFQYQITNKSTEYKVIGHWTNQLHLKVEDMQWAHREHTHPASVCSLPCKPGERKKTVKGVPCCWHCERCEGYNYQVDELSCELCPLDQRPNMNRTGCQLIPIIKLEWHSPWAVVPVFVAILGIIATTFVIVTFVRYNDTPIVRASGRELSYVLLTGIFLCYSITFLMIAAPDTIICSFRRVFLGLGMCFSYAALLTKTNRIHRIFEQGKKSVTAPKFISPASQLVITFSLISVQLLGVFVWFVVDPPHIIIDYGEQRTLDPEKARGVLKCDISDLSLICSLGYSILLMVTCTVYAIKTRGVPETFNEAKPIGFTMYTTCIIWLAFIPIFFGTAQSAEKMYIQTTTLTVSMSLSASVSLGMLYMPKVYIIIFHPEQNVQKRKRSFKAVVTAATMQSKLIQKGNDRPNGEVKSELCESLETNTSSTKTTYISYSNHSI

[29] = Total brain concentration in Sprague-Dawley rat at 0.2 to 0.25 mg/kg, iv via cassette dosing measured up to 24 hrs post dose by LC/MS/MS analysis; assay type: ADME, organism-based; details: read-out: Drug uptake
Procedure, shortened: (§5)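 Rat IV cassette study of plasma:brain levels. Brain Kp taken as total brain:plasma; Kp,uu corrected with the rat brain homogenate unbound fraction.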

[30] = Drug level in C57Bl/6J mouse cerebrospinal fluid at 3 mg/kg, ip measured at 1 hr post dose by LC/MS/MS analysis; assay type: ADME, organism-based; details: read-out: Drug uptake; procedure, shortened: as §4
[31] = Brain to plasma permeability coefficient, Kp of the compound in Sprague-Dawley rat at 30 mg/kg, ip measured at 1 hr post dose by LC/MS/MS analysis; assay type: ADME, organism-based; procedure, shortened: as §1
Mus musculus [32] = test: Anti-anxiety activity in ip dosed C57Bl/6J mouse assessed as increase in total time spent in open arms by elevated zero maze assay; assay type: functional; details: read-out: MED
Procedure, shortened: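 Mouse elevated zero maze after intraperitoneal dosing at several doses; read-out was total time in open arms. Analysis by one-way ANOVA with Bonferroni post hoc test against vehicle.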

[33] = Unbound brain concentration in Sprague-Dawley rat at 0.2 to 0.25 mg/kg, iv via cassette dosing measured up to 24 hrs post dose by LC/MS/MS analysis; assay type: ADME, organism-based; details: in vivo; procedure, shortened: as §5
[34] = biological target: Metabotropic glutamate receptor 3 (Homo sapiens, UniProt Q14832); test: Negative allosteric modulation of mGlu3 receptor (unknown origin)
Sequence of Metabotropic glutamate receptor 3 (Q14832 whole entry): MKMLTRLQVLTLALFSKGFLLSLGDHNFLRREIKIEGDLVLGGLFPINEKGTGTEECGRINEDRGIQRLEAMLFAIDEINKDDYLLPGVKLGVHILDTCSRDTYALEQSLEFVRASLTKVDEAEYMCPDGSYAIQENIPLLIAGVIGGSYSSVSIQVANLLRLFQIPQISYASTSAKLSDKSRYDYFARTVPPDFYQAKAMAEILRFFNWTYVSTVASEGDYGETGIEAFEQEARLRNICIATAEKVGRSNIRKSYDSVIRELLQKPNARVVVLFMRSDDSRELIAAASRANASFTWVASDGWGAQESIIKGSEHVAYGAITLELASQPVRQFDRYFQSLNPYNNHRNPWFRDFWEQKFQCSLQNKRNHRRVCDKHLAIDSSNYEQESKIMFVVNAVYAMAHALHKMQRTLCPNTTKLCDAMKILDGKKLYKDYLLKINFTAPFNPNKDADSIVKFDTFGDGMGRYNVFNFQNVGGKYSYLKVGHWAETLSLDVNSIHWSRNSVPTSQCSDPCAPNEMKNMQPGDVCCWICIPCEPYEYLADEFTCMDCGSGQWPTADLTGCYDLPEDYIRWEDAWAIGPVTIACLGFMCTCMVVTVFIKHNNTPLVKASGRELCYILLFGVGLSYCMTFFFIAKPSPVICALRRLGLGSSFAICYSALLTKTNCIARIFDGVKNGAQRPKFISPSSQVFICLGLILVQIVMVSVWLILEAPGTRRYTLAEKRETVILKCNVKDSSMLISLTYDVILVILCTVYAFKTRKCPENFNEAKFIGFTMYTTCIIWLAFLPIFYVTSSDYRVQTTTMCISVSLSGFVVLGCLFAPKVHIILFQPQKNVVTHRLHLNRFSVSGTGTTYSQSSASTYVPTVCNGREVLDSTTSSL

[35] = Brain to plasma permeability coefficient, Kp of the compound in Sprague-Dawley rat at 0.2 to 0.25 mg/kg, iv via cassette dosing measured up to 24 hrs post dose by LC/MS/MS analysis; assay type: ADME, organism-based; procedure, shortened: as §5
[36] = Ratio of drug level in Sprague-Dawley rat cerebrospinal fluid at 30 mg/kg, ip measured at 1 hr post dose by LC/MS/MS analysis to Negative allosteric modulation of rat mGlu7 receptor expressed in HEK cells harboring Ga15; assay type: ADME, organism-based; details: in vivo
[37] = biological target: Metabotropic glutamate receptor 2 (Homo sapiens, UniProt Q14416); test: Negative allosteric modulation of mGlu2 receptor (unknown origin)
[38] = Unbound brain-to-plasma concentration ratio in Sprague-Dawley rat brain at 0.2 to 0.25 mg/kg, iv via cassette dosing measured up to 24 hrs post dose by LC/MS/MS analysis; assay type: ADME, organism-based; procedure, shortened: as §5

COc1ccc(CNc2cc(OC(F)(F)F)ccc2-n2cncn2)cc1OC
IC50 [1]: 5.9 µM | fraction unbound at 24 h [2]: 0.01 to 0.03 | fraction unbound at 24 h [3]: < 0.003

CNCCC(Oc1ccc(C(F)(F)F)cc1)c1ccccc1 (centres undefined)
Activity (Mus musculus [4]): Active

COc1cc(F)c(OCCNc2cc(Cl)ccc2-n2cncn2)cc1OC
IC50 [1]: > 10 µM

COc1cc(C(=O)Nc2cc(OC(F)(F)F)ccc2-n2cncn2)ccc1OCc1ccccc1
IC50 [1]: 3.1 µM

COc1ccc(CNc2cc(Cl)ccc2-n2cncn2)cc1OC
IC50 [1]: 7.9 µM

COc1cc(F)c(CCCNc2cc(OC(F)(F)F)ccc2-n2cncn2)cc1OC
IC50 [1]: 1.3 µM | fraction unbound at 24 h [2]: 0.01 to 0.03 | fraction unbound at 24 h [3]: < 0.003

COc1ccc(CCCNc2cc(Cl)ccc2-n2cncn2)cc1OC
IC50 [1]: > 10 µM

COc1cc(F)c(OCCNc2cc(OC(F)(F)F)ccc2-n2cncn2)cc1OC
IC50 [1]: 1.2 µM | fraction unbound at 24 h [2]: 0.01 to 0.03 | fraction unbound at 24 h [3]: < 0.003

COc1cc(C(=O)Nc2cc(OC(F)(F)F)ccc2-n2cncn2)ccc1OCC1CCC1
IC50 [1]: 1.4 µM

COc1ccc(CCCNc2cc(OC(F)(F)F)ccc2-n2cncn2)cc1OC
IC50 [1]: 1.6 µM | fraction unbound at 24 h [2]: 0.01 to 0.03 | fraction unbound at 24 h [3]: < 0.003

COc1cc(F)c(CCCNc2cc(Cl)ccc2-n2cncn2)cc1OC
IC50 [1]: > 10 µM

COc1cc(C(=O)Nc2cc(OC(F)(F)F)ccc2-n2cncn2)ccc1OCC1CC1
Kp [5]: 2.15 | Activity [6]: > 50% | IC50 [7]: > 10 µM | IC50 [8]: > 10 µM | Ratio [9]: 2.5 | concentration at 1 h [10]: 745 nM | Activity (Mus musculus [11]): Active | IC50 [1]: 0.35 µM | concentration at 1 h [12]: 1300 nM | Vdss [13]: 1.9 L/kg | K(p,uu,brain) [14]: 0.38 | IC50 [15]: > 10 µM | Fu ([2]; in vivo, 24 h): 0.028 | Cp(f) [16]: 16.7 nM | IC50 [17]: > 10 µM | concentration at 1 h [18]: 598 nM | Activity (Mus musculus [19]): Active | Drug uptake(free) [20]: 6.4 nM | Activity (Mus musculus [21]): Active | Activity (Mus musculus [22]): Toxic | t1/2 [23]: 40 min | F [24]: 74.9% | concentration at 1 h [25]: 303 nM | fraction unbound at 24 h [3]: 0.009 | fraction unbound at 24 h [26]: 0.009 | fraction unbound at 24 h [27]: 0.026 | IC50 [28]: > 10 µM | concentration at 24 h [29]: 375 nM | concentration at 1 h [30]: 883 nM | Kp [31]: 1.24 | minimal effective dose (Mus musculus [32]): 3 mg/kg | Drug uptake(free) [33]: 3.4 nM | IC50 [34]: > 10 µM | Kp [35]: 2.35 | Ratio [36]: 3.8 | IC50 [37]: > 10 µM | K(p,uu,brain) [38]: 0.75

COc1cc(C(=O)Nc2cc(OC(F)(F)F)ccc2-n2cncn2)ccc1OCC(C)C
IC50 [1]: 1.2 µM

COc1cc(C(=O)Nc2cc(OC(F)(F)F)ccc2-n2cncn2)ccc1OCC1CCCC1
IC50 [1]: 2.8 µM

COc1cc(C(=O)Nc2cc(OC(F)(F)F)ccc2-n2cncn2)ccc1OCC(F)(F)F
IC50 [1]: > 30 µM
